# Assay outcomes as filed in PubChem BioAssay.
# HUVEC inhibit: blocks proliferation of human endothelial cells; HUVEC proliferation, CellTiter-Glo luminescence, 72 h; stronger effect = lower value; AID 648; viability, % at 10 µM (by protocol); actives 1.1% (n = 86,000);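 active means viability at or below 30%; inactive means viability above 30%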;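 further: 100% = median luminescence of DMSO-only cell control wells on each plate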
# bCat KO growth: beta-catenin-lacking colon tumor cell growth suppression | viability, % at 10 µM | AID 818 | actives 1.5% (n = 140,000) | HCT116 beta-catenin knockout viability, CellTiter-Glo, 60 h; stronger effect = lower value;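 active means viability at or under a set limit, the compound median less 4 SD, cut at about 6% in these data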;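 further: 0% = Hyamine 1622 control at 20 µM and 100% = untreated cell control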
# H69AR growth 86K: blocks growth of human H69AR lung tumor cells; H69AR lung tumor viability, ATP luminescence, 72 h; stronger effect = lower value; viability, % at 10 µM; AID 598; actives 6% (n = 85,000);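 active means viability at or below 40%; inactive means viability above 40%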;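 further: multidrug resistant small cell line overexpressing MRP-1 efflux transporter; 100% = mean luminescence of untreated control wells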
# PTEN del growth: suppresses growth of cells with PTEN deletion | viability, % at 10 µM | HCT116 PTEN-null viability, CellTiter-Glo, 60 h; stronger effect = lower value | actives 1.2% (n = 140,000);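 active means viability at or below a set limit, 4 SD under the median of all tested compounds, cut at about 3.7% in these data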;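 further: PTEN knockout HCT116 line with beta catenin targeted HCT116 as companion control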
# Lung fibro prol: blocks proliferation of human lung fibroblasts. LL 47 human lung fibroblast viability, ATP luminescence; stronger effect = lower value. viability, % at 10 µM. actives 1.1% (n = 85,000);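 active means viability at or below 50% in the single dose screen; inactive means viability above 50%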;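 further: compound exposure lasted 72 h before the ATP readout; 100% = median luminescence of untreated cell-only wells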
#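 Signal: luminescent ATP detection, CellTiter-Glo; assay system: LL 47 human lung fibroblasts; input: 1,150 cells/well; incubation: overnight cell rest, 72 h compound treatment at 37 °C; measure: % viability versus median cells-only luminescence; medium: IMEM growth medium with 15% fetal bovine serum; dosing: compound addition at 0.1% DMSO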
# * marks the source's active call; other numbers are inactive results; · = not tested or not shown. The sample as a whole holds a higher share of hits than the screen did.
SMILES,HUVEC inhibit,bCat KO growth,H69AR growth 86K,PTEN del growth,Lung fibro prol
c1coc(C2Nc3cccc4cccc(c34)N2)c1,78,92,6.7*,89,98
Cn1c(=N)n(CC(O)c2cccc3ccccc23)c2ccccc21 (stereo not drawn),88,29,26*,32,84
CCOC(=O)c1cc(C#N)c(SCc2cccc3ccccc23)nc1C,96,69,96,72,90
CCOC(=O)c1c2ccc(OCC(=O)N/N=C/c3ccc(C)cc3)cc2n2ccccc12,·,1.5*,·,1.6*,·
O=C(N/N=C/c1ccco1)c1cc(-c2ccc3ccccc3c2)n[nH]1,3.7*,48,1.8*,27,76
O=C1c2ccccc2C2=Nc3ccccc3SC(c3cccc(F)c3)C12 (stereo not drawn),·,2.2*,·,3.5*,·
N=c1n(CCN2CCCCC2)c2ccccc2n1CC(O)c1ccc(Cl)c(Cl)c1 (stereo not drawn),·,0.9*,·,1.1*,·
COc1ccc(C)cc1NC(=O)C(Sc1nnc(-c2ccncc2)n1-c1ccc(Cl)cc1)c1ccccc1 (stereo not drawn),·,46,·,31,·
N#CCCN(C(=O)Nc1ccc(Cl)c(Cl)c1)c1ccccc1,·,95,·,89,·
COc1cc2[nH]c(=O)n(CCC(=O)N3CCN(c4cc(Cl)ccc4C)CC3)c(=O)c2cc1OC,2.0*,2.1*,0.5*,1.9*,3.0*
COc1ccc(OC)c(/C(O)=C/C(=O)C(=O)Nc2cc(C)cc(C)c2)c1,113,82,17*,86,92
O=C(CCCC(=O)OCC(Cl)=C(Cl)Cl)Nc1ccc(F)cc1,·,94,·,92,·
CCN(CC)CCNC(=O)c1cc2c(-c3ccc(Cl)cc3)nn(C)c2s1,2.8*,1.5*,2.5*,1.1*,21*
O=C(CSc1cccc2cccc(Cl)c12)NCc1cccs1,·,91,·,99,·
CCCCN(Cc1ccco1)C(=O)c1cc2c(=O)[nH]c3ccc(C)cc3c2s1,4.4*,51,28*,41,62
COc1ccc(C2=NOC(C(=O)NCc3ccccc3)C2)cc1 (stereo not drawn),62,69,44,82,83
CCOc1ccc(CC(=O)Nc2c(C(=O)Nc3ccccc3)oc3ccccc23)cc1OCC,82,41,35*,59,72
COC(=O)CSc1nc2cc(OC)ccc2cc1C#N,72,18,75,27,89
O=C1O/C(=C\c2ccccc2)c2ccccc21,·,95,·,97,·
O=C(CSc1cccc[n+]1[O-])c1cc2ccccc2o1,109,4.7*,54,2.7*,93
O=[N+]([O-])c1cc(Br)c(O)c(/C=N/Nc2nnnn2-c2cccc3ccccc23)c1,·,81,·,85,·
Cc1ccccc1OCCCCn1cnc2ccccc21,46,17,74,21,103
COC(=O)c1ccccc1NC1=C/C(=N\S(=O)(=O)c2cccs2)c2ccccc2C1=O,4.0*,1.8*,23*,1.7*,5.7*
Nc1nc(=S)[nH]c2c1C1(CCCCC1)Cc1ccccc1-2,·,98,·,102,·
Nc1nc(SCC(=O)Nc2ccccc2Oc2ccccc2)n[nH]1,·,90,·,90,·
SMILES,HUVEC inhibit,bCat KO growth,H69AR growth 86K,PTEN del growth,Lung fibro prol
CCSc1ccccc1C(=O)NCc1ccco1,91,89,77,115,100
O=C1NC(c2ccc3c(c2)OCO3)Oc2ccccc21 (stereo not drawn),96,101,95,91,95
CC(C)Cc1cc(C(=O)Nc2sc3c(c2C#N)CCC3)no1,100,90,67,100,104
Cc1[nH]c2c(C)cccc2c1CCNC(=O)c1ccc2c(c1[N+](=O)[O-])C(=O)c1ccccc1C2=O,·,2.1*,·,2.0*,·
CCOc1ccc(Cl)cc1S(=O)(=O)n1cnc2cc(C)c(C)cc21,91,77,57,80,91
Cc1cc(Cl)ccc1OCCCC(=O)NO,92,67,3.1*,77,81
N#CC(c1cccc(Cl)c1)c1ccc2c(C(F)(F)F)cc(C(F)(F)F)nc2n1 (stereo not drawn),14*,0.8*,4.3*,1.0*,20*
Cc1cc(Nc2ccc(Br)cc2F)n2nc(C)nc2n1,92,90,76,88,85
Cc1ccc(C(=O)N/C(=C\c2cccs2)C(=O)NCc2ccncc2)cc1,·,102,·,97,·
O=c1[nH]c2ccccc2n1CCCN1CCN(C(c2ccccc2)c2ccccc2)CC1,78,5.6*,27*,9,75
Cc1ccc2nc(-c3cccc(NS(C)(=O)=O)c3)cc(-c3ccccc3)c2c1,·,77,·,72,·
CC(C)CC(CO)N1CCN(C(=O)c2cccc(C(F)(F)F)c2)CCC1=O (stereo not drawn),·,102,·,103,·
CCS(=O)(=O)N1CCC(C(=O)c2ccc(Cl)cc2)CC1,92,91,99,87,91
C/C(=N\O)C(=O)C(CN1CCCCC1)CN1CCCCC1,74,100,0.4*,82,15*
